CAL PDZ FP-1: human CAL PDZ-peptide interaction inhibition | Q9HD26 | purified CAL PDZ, TMR-peptide fluorescence polarization, 1 h | inhibition, % at 20 µM | 330,000 compounds, 0.02% hits;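 active means highest replicate inhibition of at least 40%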
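Test system: tagged CAL PDZ domain / Buffer or medium: sodium phosphate/NaCl buffer pH 7.4 with TCEP, IgG, Thesit / Reagent: TMR-labelled reporter peptide T*-PRC34 bound in PDZ groove / Compound dosing: single point, 20 µM / Schedule: 1 h incubation at room temperature before polarization reading / Technique: fluorescence polarization (mP) / Benchmarks: unlabelled peptide, DMSO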
A3A deaminase: human APOBEC3A DNA deaminase inhibition | inhibition, % at 20 µM | 330,000 compounds, 0.41% hits | recombinant A3A, FAM/TAMRA ssDNA deamination fluorescence | P31941;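 active means at least 40% inhibition at 20 µM here, with at most 30% in a related deaminase screen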
Target sequence (P31941 whole entry, looked up): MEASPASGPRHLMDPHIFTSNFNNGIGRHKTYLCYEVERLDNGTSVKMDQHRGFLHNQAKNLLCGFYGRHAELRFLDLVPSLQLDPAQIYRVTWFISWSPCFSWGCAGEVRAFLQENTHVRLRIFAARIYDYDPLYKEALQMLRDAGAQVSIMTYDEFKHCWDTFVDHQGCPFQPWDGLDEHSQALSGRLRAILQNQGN
APOBEC3G inh: blocks human APOBEC3G single-stranded DNA deamination. recombinant A3G, ssDNA deamination FAM/TAMRA fluorescence. 330,000 compounds, 0.28% hits. inhibition, % at 20 µM. AID 493012;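 active means inhibition of at least 40% at 20 µM, with no more than 30% in the related APOBEC3A deaminase screen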
Target sequence (Q9HC16 whole entry, looked up): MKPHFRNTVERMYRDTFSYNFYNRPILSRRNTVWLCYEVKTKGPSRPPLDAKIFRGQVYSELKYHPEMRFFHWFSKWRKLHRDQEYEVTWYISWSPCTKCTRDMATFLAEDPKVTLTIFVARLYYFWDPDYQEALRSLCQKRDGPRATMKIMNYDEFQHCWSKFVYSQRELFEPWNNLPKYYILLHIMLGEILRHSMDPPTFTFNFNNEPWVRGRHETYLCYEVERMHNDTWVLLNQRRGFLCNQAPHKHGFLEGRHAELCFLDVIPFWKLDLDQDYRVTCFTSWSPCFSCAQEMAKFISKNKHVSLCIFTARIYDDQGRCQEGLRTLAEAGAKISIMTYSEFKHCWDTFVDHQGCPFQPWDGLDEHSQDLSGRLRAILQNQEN
Keap1 Nrf2 FP: inhibitors of human Keap1-Nrf2 protein-protein interaction; Keap1 Kelch-Nrf2 peptide fluorescence polarization, 1536-well; inhibition, % at 9.4 µM; 340,000 compounds, 0.15% hits; AID 504523; in the data active means inhibition above about 12%;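 further: human Keap1 Kelch domain with fluorescein labeled Nrf2 9mer peptide probe; higher means more block of Keap1 binding to Nrf2 peptide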
C-LANA FP: KSHV C-LANA DNA binding inhibition; MBP-C-LANA/FAM-LBS DNA binding, fluorescence polarization; inhibition, % at 9 µM; 340,000 compounds, 0.078% hits;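 active means highest replicate inhibition at or above 60% at 9 µM, even if other replicates fall short; inactive means all replicates below 60% inhibition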
CAL PDZ FP-2: inhibitors of human CAL PDZ peptide binding; Q9HD26; purified CAL PDZ, TMR-peptide fluorescence polarization, 1 h; inhibition, % at 24.9 µM; 300,000 compounds, 0.92% hits;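 active means mean inhibition of at least 30% with at least half of replicates also reaching 30%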
Numbers stand for hits; . = inactive; / = not tested or not shown; + = active, no number. Only some compounds are listed: those with a hit (about 1.7% of all), similar ones and a draw of the others.

SMILES	CAL PDZ FP-1	A3A deaminase	APOBEC3G inh	Keap1 Nrf2 FP	C-LANA FP	CAL PDZ FP-2
Cc1ccc(C2(C)NC(=O)N(CC(=O)NNC(=O)c3ccccc3F)C2=O)cc1 (centres undefined)	.	.	.	.	.	/
CN(CC(=O)Nc1cccnc1)S(=O)(=O)c1ccc(Br)cc1	.	.	.	.	.	.
CCn1nnc(NC(=O)C(c2ccccc2)c2ccccc2)n1	.	.	.	.	.	.
O=C(c1ccc(F)cc1)N1CCOCC1	.	.	.	.	.	.
Cc1ccc(-n2ncc(Cl)c2C(=O)NC2CC2)cc1	.	.	.	.	.	58.7
CC1CCCN(c2ccc(C(=O)Nc3cccnc3)cc2[N+](=O)[O-])C1 (centres undefined)	.	.	.	.	.	.
Cc1ccc(C(=O)Nc2cccc(C(=O)N3CCOCC3)c2)cc1Cl	.	.	.	.	.	63
CCC(=O)N1CC2(CC(c3cccc(NC(=O)CC(c4ccccc4)c4ccccc4)c3)=NO2)C[C@H]1C(N)=O (some centres undefined)	.	.	.	.	.	.
Nc1nc(C(F)(F)F)cc(=O)[nH]1	.	.	.	.	65	/
Cc1cccc(/C=N/n2c(-c3ccccn3)n[nH]c2=S)c1	/	.	57	/	/	/
CCOc1ccc(S(=O)(=O)NC(C)C(=O)NCc2ccc3c(c2)OCO3)cc1 (centres undefined)	.	.	.	.	.	75.8
CCOC(=O)c1c(NC(=O)c2ccccc2N(C)S(=O)(=O)c2ccccc2)sc2c1CCCC2	.	.	.	.	.	.
Cc1ccc(NC(=S)N2CCN(S(=O)(=O)c3c(F)cccc3F)CC2)cc1C	.	.	.	.	.	/
Cc1ccc(Nc2nc(N)nc(CSc3nccn3C)n2)c(C)c1	.	.	.	.	.	38
CCCC1=[N+](CC(=O)c2ccccc2)CCn2c(C)ccc21	.	.	.	.	.	.
O=C(CN1C(=O)COc2ccc(Cl)cc21)Nc1nccs1	.	.	.	.	.	.
CCN(Cc1ccc(N(C)C)cc1)C(C)C(=O)Nc1ccc(S(=O)(=O)N2CCCC2)cc1 (centres undefined)	.	.	.	.	.	59.7
COCCNC(=O)c1cc2cc(Br)cc(OC)c2oc1=O	.	.	.	.	.	.
COc1cc(C2C(C#N)=C(N)OC3=C2C(=O)CC(C)(C)C3)c([N+](=O)[O-])cc1OC (centres undefined)	/	.	.	.	.	.
CON(C)c1nc(OCC#N)nc(N(C)C)n1	.	.	.	.	.	.
Cc1nn(C(C)(C)C)c(OC(=O)C2CCCC2)c1S(=O)(=O)c1ccccc1	.	/	/	.	.	.
CCn1nc(C(=O)Nc2cc(Cl)ccc2-n2cncn2)c2ccccc2c1=O	.	.	.	.	.	57.6
O=C(Nc1nc2ccccc2[nH]1)c1cc2ccccc2o1	.	.	.	.	.	46
CCCCN(Cc1ccccc1)S(=O)(=O)c1cc(Br)cc2c1N(C(C)=O)C(C)C2 (centres undefined)	.	.	.	.	.	.
COc1ccc(NCCC(O)c2ccc(Cl)cc2)cc1 (centres undefined)	/	.	.	.	.	35
SMILES	CAL PDZ FP-1	A3A deaminase	APOBEC3G inh	Keap1 Nrf2 FP	C-LANA FP	CAL PDZ FP-2
S=c1[nH]nc(-c2ccc(Cl)cc2)n1CCCN1CCOCC1	.	.	.	.	.	.
O=C(COC(=O)c1ccc(Cl)nc1)Nc1ccc(N2CCCCC2)cc1	/	.	.	.	.	41
COC(=O)C(NC(=O)C(C)NC(=O)OCc1ccccc1)C(C)C (centres undefined)	.	.	.	.	.	/
O=C(CN1CCN(c2ccc(O)cc2)CC1)NC(=O)NCc1ccco1	.	.	.	.	.	.
CC(/C=N/n1c(-c2ccc(Cl)cc2)n[nH]c1=S)=C\c1ccco1	.	.	.	.	.	.
Cc1ccc[n+](-c2nc([O-])sc2C=O)c1	.	.	.	63	83	.
CN(C)CCOC(=O)c1sc2ccccc2c1Cl	.	.	.	.	.	83.7
N#Cc1nc(Cl)c(Cl)c(NN)c1Cl	.	.	.	.	.	.
CCN(C(=O)COc1ccccc1)C1CCCCC1	.	.	.	/	/	.
CN(CCCC1CCCC1)C(=O)CC1C(=O)NCCN1Cc1ccc(F)cc1 (centres undefined)	.	.	.	.	.	41
O=C1CN(C(=O)COC(=O)C23CC4CC(CC(O)(C4)C2)C3)c2ccccc2N1	.	.	.	.	.	39
CC(C)NC(=O)NC(=O)COC(=O)c1ccccc1Oc1ccccc1	/	.	.	.	.	76
Cc1csc2ncnc(NNC(=O)c3ccc(Cl)cc3)c12	.	.	.	.	.	.
Cc1cccc(Nc2nc(N)nc(N)c2N=O)c1	.	/	/	.	.	71
Cc1cccc(CCNS(=O)(=O)c2ccc3c(c2)NC(=O)CS3)c1	.	.	.	.	.	.
CCn1c(-c2ccc(C(C)(C)C)cc2)n[nH]c1=S	.	.	.	.	.	/
Cc1c(Cl)cccc1NS(=O)(=O)c1ccc2c(c1)C1C=CCC1C(c1ccc(C(=O)O)cc1)N2 (centres undefined)	.	.	.	.	111	.
Cc1ccc(-n2c(N)c(C#N)c(-c3ccccc3)c(C#N)c2=O)cc1	.	.	.	.	.	.
c1ccc2[nH]c(CCCc3nc4ccccc4[nH]3)nc2c1	.	.	.	.	.	.
c1ccc(Oc2ncnc3sccc23)cc1	.	.	.	.	.	64
O=C(N/N=C/c1ccco1)c1cc(-c2cccs2)[nH]n1	.	.	.	.	.	40.6
CCOc1cccc(C(=O)N/N=C/c2coc3ccccc3c2=O)c1	.	.	.	.	.	.
Cn1cccc1-c1cc(C(=O)O)[nH]n1	.	.	.	.	.	41.0
Cc1cc(N2CCN(c3ccccc3)CC2)nc2ccccc12	/	.	.	.	.	62
Cc1cccc(C(CC(=O)NCc2ccco2)c2ccccc2)c1O (centres undefined)	.	.	.	.	.	+
O=C(O)c1ccccc1-c1ccccc1C(=O)NNc1ccc([N+](=O)[O-])cc1	.	.	.	.	.	.
COC(=O)[C@]1(C)N[C@H](CN(C)C(=O)Nc2ccc(C(F)(F)F)cc2)[C@@H]2C(=O)N(C)C(=O)[C@@H]21	.	.	.	.	.	.
CCc1ccc(OCC(=O)OC(C)C(=O)Nc2ccc(Cl)cn2)cc1 (centres undefined)	.	.	.	.	.	.
CCOP(=O)(/C(C#N)=C(/O)c1ccccc1)c1ccccc1 (centres undefined)	.	.	.	.	.	123

Source: PubChem BioAssay
